Biological target: T1, OR2G2 (Homo sapiens) (UniProt Q8NGZ5)
T1 sequence (whole entry): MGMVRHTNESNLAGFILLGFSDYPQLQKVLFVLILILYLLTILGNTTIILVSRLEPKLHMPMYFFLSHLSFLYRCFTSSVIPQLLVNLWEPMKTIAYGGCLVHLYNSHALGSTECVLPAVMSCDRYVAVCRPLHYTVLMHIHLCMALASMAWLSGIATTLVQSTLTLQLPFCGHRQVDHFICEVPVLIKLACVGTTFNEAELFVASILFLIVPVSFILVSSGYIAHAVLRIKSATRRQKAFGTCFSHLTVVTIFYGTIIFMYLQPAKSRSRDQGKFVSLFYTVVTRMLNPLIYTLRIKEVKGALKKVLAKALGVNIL
Settings: stereoisomer not certain
In short: (§1)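 Assay methods differ from source to source, frequently being transient luciferase assays in mammalian cell lines. For each receptor–molecule pair, the label responsive (active) applies when the original authors judged the measured signal statistically different from baseline, and non-responsive (inactive) applies otherwise.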

SMILES | odorant receptor agonist call
CC=CC(=O)C1C(C)=CCCC1(C)C (configuration not stated) | active
CC1=CCC2CC1C2(C)C (configuration not stated) | inactive
CCCCCC1COCCC1OC(C)=O (configuration not stated) | inactive
CC(C)=CCCC(C)CC=O (configuration not stated) | inactive
C=CCOC(=O)COCCC(C)C | inactive
CCOC(=O)CC1(C)OCCO1 | inactive
CC(=O)OCc1ccccc1 | inactive
CCCC(C)C(=O)OCC (configuration not stated) | inactive
C=CC(C)(O)CCC=C(C)CCC=C(C)C (configuration not stated) | inactive
CCCCC1CCC(=O)O1 (configuration not stated) | inactive
CC(=O)C=CC1=C(C)CCCC1(C)C | inactive
OCc1ccccc1 | inactive
CC(C)CCCC(C)(C)O | inactive
COC1CC2CC1C1CC(C=O)CC21 (configuration not stated) | inactive
CCCCCCCCC(OC(C)=O)OC(C)=O | inactive
CC1CC(C)(c2ccccc2)CO1 (configuration not stated) | inactive
CC(C)=CCCC(C)=CCO | inactive
COc1ccc(C)cc1 | inactive
CCC=C(C)C(O)CCCCC (configuration not stated) | inactive

Biological target: T2, OR2H2 (Homo sapiens) (UniProt O95918)
T2 sequence (whole entry): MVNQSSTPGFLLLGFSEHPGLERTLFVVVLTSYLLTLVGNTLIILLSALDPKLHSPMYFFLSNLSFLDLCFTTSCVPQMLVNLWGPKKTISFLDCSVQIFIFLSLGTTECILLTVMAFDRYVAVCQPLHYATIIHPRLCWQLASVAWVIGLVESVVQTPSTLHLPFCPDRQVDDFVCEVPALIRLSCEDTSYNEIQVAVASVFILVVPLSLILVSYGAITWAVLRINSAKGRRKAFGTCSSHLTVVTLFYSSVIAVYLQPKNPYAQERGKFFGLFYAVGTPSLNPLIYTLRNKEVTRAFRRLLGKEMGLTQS
Settings: stereoisomer not certain
In short: as §1

SMILES | odorant receptor agonist call
CCCCCCCCO | inactive
CC(C)=CCCC(C)CC=O (configuration not stated) | active
CCCC=CC=CC=O | active
CC(C=O)=CCC(C)CC(C)C (configuration not stated) | inactive
CCCCCC=O | inactive
CCCCCC=CC=O | active
CCCCCCCC(=O)[O-].[H+] | inactive
CCCCCCCCCCCC=O | inactive
